Assay outcomes (PubChem BioAssay)
TRPC4 PAM – positive allosteric modulators of TRPC4, primary screen, cell-based, mouse TRPC4beta, HEK293 mu-opioid, Fluo-4 calcium. Short transient receptor potential channel 4 (Mus musculus), Q9QUQ5. DAMGO EC20, Fluo-4 Ca2+ flux; active compounds read high. B-score at 10 µM. 310,000 compounds, 0.42% hits;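 active means B-score of calcium response area above 5 SD of library B-scores, with initial fluorescence ratio within 5 SD of library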
TRPC4 block – inhibitors of mouse TRPC4 channel, primary screen, Fluo4 calcium, HEK293 TRPC4beta/mu-opioid cells | Short transient receptor potential channel 4 (Mus musculus), Q9QUQ5 | DAMGO-evoked Fluo4 calcium flux; active compounds read low | B-score at 10 µM | 300,000 compounds, 0.39% hits | AID 2247, 2010;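 active means B-score over 3 SD under the library average, no early fluorescence shift, positive overall ratio signal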
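Assay system: HEK293 cells with stable TRPC4beta plus mu-opioid receptor expression. Dosing: single dose. Measured by: Fluo4 Ca2+ flux fluorescence. Also added: DAMGO in two steps, submaximal then maximal. Read-out: B score from integrated Fluo4 fluorescence ratio.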
TRPC6 act – mouse TRPC6 channel activators, primary screen, cell-based, HEK293, membrane potential dye; Short transient receptor potential channel 6 (Mus musculus), Q61143; HEK293-TRPC6 membrane potential dye fluorescence; active compounds read high; B-score at 10 µM; 310,000 compounds, 0.13% hits;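 active means B-score of the integrated fluorescence ratio above library mean plus 3 SD, and starting fluorescence ratio within library mean plus 5 SD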;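 further: higher score means more depolarization so channel activation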
Target sequence (Q61143 whole entry, looked up): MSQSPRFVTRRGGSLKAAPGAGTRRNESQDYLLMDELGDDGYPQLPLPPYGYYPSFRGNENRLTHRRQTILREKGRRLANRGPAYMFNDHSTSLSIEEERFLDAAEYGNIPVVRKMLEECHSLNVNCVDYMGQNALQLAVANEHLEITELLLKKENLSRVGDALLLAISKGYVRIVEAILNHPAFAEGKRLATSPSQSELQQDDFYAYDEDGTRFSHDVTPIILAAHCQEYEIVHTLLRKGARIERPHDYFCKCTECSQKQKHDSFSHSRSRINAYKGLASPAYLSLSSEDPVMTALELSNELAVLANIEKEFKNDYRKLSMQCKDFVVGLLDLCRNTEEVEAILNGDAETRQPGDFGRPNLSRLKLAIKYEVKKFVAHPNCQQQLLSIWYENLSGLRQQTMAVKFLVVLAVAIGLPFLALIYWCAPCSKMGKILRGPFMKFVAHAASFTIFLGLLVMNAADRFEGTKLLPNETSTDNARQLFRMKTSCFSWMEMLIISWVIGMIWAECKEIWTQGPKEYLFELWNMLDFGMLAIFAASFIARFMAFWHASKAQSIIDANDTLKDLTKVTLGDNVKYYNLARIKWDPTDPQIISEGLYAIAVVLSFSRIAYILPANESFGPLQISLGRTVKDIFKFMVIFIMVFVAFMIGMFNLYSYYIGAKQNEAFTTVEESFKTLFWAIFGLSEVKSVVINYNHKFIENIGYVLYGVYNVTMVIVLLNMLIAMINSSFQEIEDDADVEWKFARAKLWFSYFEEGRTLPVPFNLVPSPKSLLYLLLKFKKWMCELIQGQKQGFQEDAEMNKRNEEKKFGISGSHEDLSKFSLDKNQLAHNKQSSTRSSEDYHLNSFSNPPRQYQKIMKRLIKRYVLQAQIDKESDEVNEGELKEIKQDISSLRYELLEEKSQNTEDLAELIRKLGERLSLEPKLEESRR
TRPC4 act – activators of mouse TRPC4 channel, primary screen, Fluo4 calcium, HEK293 TRPC4beta/mu-opioid cells; Fluo4 calcium fluorescence; active compounds read high; 310,000 compounds, 0.49% hits; AID 2237, 2010; B-score at 10 µM; Short transient receptor potential channel 4 (Mus musculus), Q9QUQ5;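 active means B-score above 5 SD of library B-scores, and initial fluorescence ratio not above library mean plus 5 SD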;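 further: positive B-score marks a calcium rise read as TRPC4 activation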
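Assay system – TRPC4beta and mu-opioid receptor HEK293 stable cells · Measured by – Fluo4 fluorescence, kinetic · Schedule – dye loading 45 min room temperature, 110 s kinetic read · Read-out – B-scored integrated calcium fluorescence ratio · Controls – buffer and maximal DAMGO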
TRPC6 inh – mouse TRPC6 channel inhibitors, primary screen, cell-based, HEK293, membrane potential dye | 310,000 compounds, 1.1% hits | B-score at 10 µM | Short transient receptor potential channel 6 (Mus musculus), Q61143 | ACh-evoked depolarization; active compounds read low;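 active means B-score under library mean minus 3 SD, initial fluorescence not abnormally high, positive integrated signal ratio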;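 further: B-score derived from integrated fluorescence ratio over the kinetic read; more negative B-score means stronger inhibition of depolarization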
TRPC4 sel inh 2 – second selectivity test of TRPC6 inhibitors: effect on mouse TRPC4; shares compounds with TRPC6 inh; HEK293 TRPC4/MOR, membrane potential dye fluorescence; channel activated by saturating DAMGO dose; inhibition, % at 10 µM; 920 compounds, 42% hits; AID 2776;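 active means compounds whose fluorescence signal differed from control wells by over 3 SD, either direction, in both duplicate plates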
TRPC4 spec – mouse TRPC4 modulation by TRPC6 hits, confirmation, selectivity assay for TRPC6 inhibitor project, cell-based, HEK293 TRPC4/mu-opioid, membrane potential dye; shares compounds with TRPC6 inh; membrane potential fluorescence; activity change, negative = inhibition, % at 10 µM; 920 compounds, 61% hits;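 active means rise or fall in signal beyond 3 SD of buffer-only wells in both replicate plates, either sign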;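 further: integrated kinetic ratio of fluorescence range over baseline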
HEK293 MPD ctr 2-1 – nonspecific membrane potential effects, parental HEK293, confirmation, counter-screen for TRPC6 inhibitor project, cell-based, second counter screen; shares compounds with TRPC6 inh; parental HEK293 membrane potential dye fluorescence; maximal acetylcholine challenge after compound addition; signal change vs control, % at 10 µM; 920 compounds, 31% hits;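 active means membrane potential signal moving either way by over 3 SD of the maximum-effect control, in both duplicate plates, meaning non-specific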
HEK293 MPD ctr-1 – membrane potential modulation in parental HEK293, confirmation, counter-screen for TRPC6 inhibitor project, cell-based; parental HEK293 membrane potential dye fluorescence; 920 compounds, 60% hits; shares compounds with TRPC6 inh; membrane potential signal change, % at 10 µM;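 active means membrane potential signal shifting up or down by more than 3 SD of buffer-only wells, on both duplicate plates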
HEK293 MPD ctr-2 – parental HEK293 membrane potential modulation, confirmation, counter-screen for TRPC6 modulator project, cell-based | shares compounds with TRPC6 inh | AID 488924, 2010 | membrane potential dye fluorescence | 2,400 compounds, 51% hits | membrane potential signal change, % at 10 µM;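 active means membrane potential signal moves up or down beyond 5 SD from buffer-only wells, on both duplicate plates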
HEK293 MPD ctr 2-2 – parental HEK293 nonspecific activity of TRPC6 modulators, second screen; shares compounds with TRPC6 inh; membrane potential dye fluorescence; after compound, maximal acetylcholine stimulation; inhibition, % at 10 µM; 2,400 compounds, 14% hits;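 active means membrane potential signal drops by more than 5 SD from the mean control signal, in both duplicate plates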
TRPC4/MOR mod – TRPC4 modulation by TRPC6 hit compounds, confirmation, selectivity assay for TRPC6 modulator project, cell-based, HEK293 TRPC4/mu-opioid, membrane potential dye, mouse; shares compounds with TRPC6 inh; membrane potential fluorescence; percent change from control (negative = decrease, positive = increase), % at 10 µM; 2,400 compounds, 69% hits; AID 488927, 2010;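 active means membrane potential signal moved up or down beyond 5 SD of buffer control wells, in both duplicate plates, actives on both sides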
TRPC4 ctr inh 2 – mouse TRPC4 off-target activity of TRPC6 modulators, second screen; shares compounds with TRPC6 inh; HEK293 TRPC4/mu-opioid, membrane potential dye fluorescence; stimulated with maximal-effect DAMGO; inhibition, % at 10 µM; 2,400 compounds, 55% hits;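 active means drop in membrane potential signal beyond 5 SD of the control wells in both duplicate plates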;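 further: TRPC4 counter screen for TRPC6 hits run under conditions tuned for TRPC6 not TRPC4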
TRPC6 block conf – mouse TRPC6 channel inhibitors, confirmation, HEK293 cells, membrane potential dye, duplicate; 3,300 compounds, 43% hits; inhibition, % at 10 µM; ACh-evoked depolarization; shares compounds with TRPC6 inh;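 active means fluorescence ratio falls more than 5 SD below the full-stimulation control mean, in both duplicate runs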;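 further: integrated fluorescence ratio of peak minus minimum over baseline after agonist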
TRPC6 act conf – mouse TRPC6 channel activators, confirmation, HEK293 cells, membrane potential dye, duplicate; 2,800 compounds, 11% hits; shares compounds with TRPC6 inh; AID 488961, 2010; activation, % at 10 µM; HEK293-TRPC6 membrane potential dye fluorescence, FDSS;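 active means ratio signal rise beyond 5 SD above unstimulated control wells' mean, seen in both duplicate runs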
Each line names hits and unclear results; the compound was inactive in the other large screens (follow-up assays come after a bar, where shown). The list is not random: actives were taken first. Their share in the collection is about 2.3%.

COc1ccc(OC)c(/C=N/NC(=O)Cn2ccnc2C)c1	TRPC6 act 14, TRPC6 inh -10 | HEK293 MPD ctr-2 inactive | HEK293 MPD ctr 2-2 inactive | TRPC4/MOR mod inactive | TRPC4 ctr inh 2 inactive | TRPC6 block conf 80% | TRPC6 act conf 186%
O=C(COC(=O)c1c(Cl)cccc1Cl)NC1CCCCC1	TRPC6 act 12 | HEK293 MPD ctr-2 121.0% | HEK293 MPD ctr 2-2 inactive | TRPC4/MOR mod 23.5% | TRPC4 ctr inh 2 inactive | TRPC6 act conf 171.0%
COc1ccc(C)cc1Nc1nc(N)c2ccccc2n1	TRPC6 inh -10 | HEK293 MPD ctr-2 -221% | HEK293 MPD ctr 2-2 112% | TRPC4/MOR mod -52% | TRPC4 ctr inh 2 91% | TRPC6 block conf 100% | TRPC6 act conf inactive
CNCCC1Sc2ccccc2Oc2ccccc21 (stereo not drawn)	TRPC6 inh -5.6 | HEK293 MPD ctr-2 86% | HEK293 MPD ctr 2-2 inactive | TRPC4/MOR mod 41% | TRPC4 ctr inh 2 59% | TRPC6 block conf inactive
Cc1ccc(C(=O)NC(=S)Nc2ccc(CN3CCCCC3)cc2)c(C)c1	TRPC6 inh -6.32 | HEK293 MPD ctr-2 inactive | HEK293 MPD ctr 2-2 inactive | TRPC4/MOR mod inactive | TRPC4 ctr inh 2 67.5% | TRPC6 block conf 40.5%
CCOC(=O)c1c(C)n(C)c2ccc(O)c(CN(CC)CC)c12	TRPC6 inh -6.5 | HEK293 MPD ctr-2 -112% | HEK293 MPD ctr 2-2 inactive | TRPC4/MOR mod -14% | TRPC4 ctr inh 2 52% | TRPC6 block conf 54% | TRPC6 act conf inactive
Cc1ccccc1N(CC(=O)N/N=C/c1ccc(Cl)cc1)C(=O)c1ccccc1	none
CCOC(=O)c1c(C)n(-c2ccc(OC)cc2)c2ccc(O)c(CN(C)C)c12	TRPC6 inh -8.8 | TRPC4 sel inh 2 46% | TRPC4 spec -17% | HEK293 MPD ctr 2-1 inactive | HEK293 MPD ctr-1 -286% | TRPC6 block conf 60% | TRPC6 act conf inactive
CN1CCN(c2ccc(C(=O)c3ccc(Br)cc3)cc2[N+](=O)[O-])CC1	TRPC6 inh -5.9 | HEK293 MPD ctr-2 inactive | HEK293 MPD ctr 2-2 inactive | TRPC4/MOR mod -13% | TRPC4 ctr inh 2 43% | TRPC6 block conf inactive | TRPC6 act conf inactive
Cc1oc(-c2ccc(Cl)cc2)nc1CS(=O)CC(=O)NC1CCCCC1 (stereo not drawn)	none
C=CCc1ccccc1OCC(O)CN1CCN(c2ccc(OC)cc2)CC1 (stereo not drawn)	TRPC6 inh -5.3 | HEK293 MPD ctr-2 inactive | HEK293 MPD ctr 2-2 inactive | TRPC4/MOR mod inactive | TRPC4 ctr inh 2 54% | TRPC6 block conf 60% | TRPC6 act conf inactive
O=C(COc1ccc(Cl)cc1Cl)Nc1ccc(CN2CCCCC2)cc1	TRPC6 inh -5.26 | HEK293 MPD ctr-2 194.0% | HEK293 MPD ctr 2-2 inactive | TRPC4/MOR mod 34.0% | TRPC4 ctr inh 2 53.5% | TRPC6 block conf inactive
O=C(CCCn1ncn2c(cc3occc32)c1=O)NCc1ccccc1F	none
N#CC(C#N)=Cc1cccn1-c1ccc(C(=O)O)cc1	none
O=C(NNC(=S)NC(=O)c1ccccc1[N+](=O)[O-])c1ccccc1[N+](=O)[O-]	none
N=c1c(S(=O)(=O)c2ccccc2)cc2c(=O)n3ccccc3nc2n1CCCN1CCOCC1	TRPC6 inh -5.5 | HEK293 MPD ctr-2 -142% | HEK293 MPD ctr 2-2 inactive | TRPC4/MOR mod -41% | TRPC4 ctr inh 2 51% | TRPC6 block conf 50% | TRPC6 act conf inactive
Cn1c(-c2c(N)n(CCc3ccccc3)c3nc4ccccc4nc23)nc2ccccc21	TRPC4 block -6, TRPC6 inh -5.74 | HEK293 MPD ctr-2 264.0% | HEK293 MPD ctr 2-2 inactive | TRPC4/MOR mod 55.5% | TRPC4 ctr inh 2 79.5% | TRPC6 block conf inactive | TRPC6 act conf inactive
COc1cc(/C=C(\C#N)c2ccccn2)cc(OC)c1O	TRPC6 act 13.6, TRPC6 inh -5.11 | HEK293 MPD ctr-2 458.0% | HEK293 MPD ctr 2-2 72.5% | TRPC4/MOR mod 66.5% | TRPC4 ctr inh 2 inactive | TRPC6 block conf 46.5% | TRPC6 act conf 146.5%
COc1ccc(-c2cc(-c3cc(OC)ccc3O)[nH]n2)cc1	none
CN(C)c1nc(Nc2ccccc2)nc(N(C)C)n1	none
CN(C)CCCN(C(=O)c1ccco1)c1nc2ccc(Cl)cc2s1	TRPC6 inh -6.3 | HEK293 MPD ctr-2 -180% | HEK293 MPD ctr 2-2 inactive | TRPC4/MOR mod -35% | TRPC4 ctr inh 2 76% | TRPC6 block conf 50% | TRPC6 act conf inactive
